# pIC50: −log10 of the molar value. Calls of active or inactive are those of the source.
# Assays:
# Candida albicans = experiment: Antifungal activity against Candida albicans ATCC 10231 by broth microdilution method; assay type: functional
# Outline: (§1)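 Broth microdilution per NCCLS. Compounds dissolved in DMSO as 10 mg/mL stock, diluted in Mueller Hinton broth (bacteria) or Sabouraud dextrose broth (fungi). Amikacin served as the positive control for bacteria and nystatin for fungi.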
# NCI-H460 [1] = experiment: Cytotoxicity against multidrug resistant human NCI-H460 cells after 72 hrs by MTT assay; assay type: functional, cell-based; conditions: NCI-H460, 72 h
# Outline: (§2)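 Seeding in 96-well plates at 1000 (NCI-H460), 2000 (NCI-H460/R) or 4000 (HaCaT) cells/well, treated after 24 h for 72 h. MTT at 0.4 mg/mL final, 4 h at 37 °C. Formazan dissolved in DMSO, absorbance read at 540 nm. Inhibition % = (1 − A treated/A untreated)×100. IC30 and IC50 obtained by linear regression.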
# Escherichia coli = experiment: Antibacterial activity against Escherichia coli ATCC 25922 by broth microdilution method; assay type: functional; outline: as §1
# NCI-H460 [2] = experiment: Cytotoxicity against human NCI-H460 cells after 72 hrs by MTT assay; assay type: functional, cell-based; conditions: NCI-H460, 72 h; outline: as §2
# Pseudomonas aeruginosa = experiment: Antibacterial activity against Pseudomonas aeruginosa ATCC 9027 by broth microdilution method; assay type: functional; outline: as §1
# Kocuria rhizophila = experiment: Antibacterial activity against Kocuria rhizophila ATCC 9341 by broth microdilution method; assay type: functional; conditions: DC2201; outline: as §1
# Aspergillus brasiliensis = experiment: Antifungal activity against Aspergillus brasiliensis ATCC 16404 by broth microdilution method; assay type: functional; outline: as §1
# Micrococcus luteus [3] = experiment: Antibacterial activity against Micrococcus luteus ATCC 4698 by broth microdilution method; assay type: functional; conditions: NCTC 2665; outline: as §1
# HaCaT [4] = experiment: Cytotoxicity against human HaCaT cells after 72 hrs by MTT assay; assay type: cell-based; conditions: for pIC50: Homo sapiens, HaCaT; for IC30: human, hacat; outline: as §2
# Proteus hauseri = experiment: Antibacterial activity against Proteus hauseri ATCC 13315 by broth microdilution method; assay type: functional; outline: as §1
# Clostridium sporogenes = experiment: Antibacterial activity against Clostridium sporogenes ATCC 19404 by broth microdilution method; assay type: functional; outline: as §1
# Salmonella enteritidis = experiment: Antibacterial activity against Salmonella enterica subsp. enterica serovar Enteritidis ATCC 13076 by broth microdilution method; assay type: functional; outline: as §1
# Micrococcus luteus [5] = experiment: Antibacterial activity against Micrococcus luteus ATCC 10240 by broth microdilution method; assay type: functional; outline: as §1
# Staphylococcus aureus = experiment: Antibacterial activity against Staphylococcus aureus ATCC 6538 by broth microdilution method; assay type: functional; outline: as §1
# Saccharomyces cerevisiae = experiment: Antifungal activity against Saccharomyces cerevisiae ATCC 9763 by broth microdilution method; assay type: functional; outline: as §1
# Bacillus spizizenii = experiment: Antibacterial activity against Bacillus subtilis ATCC 6633 by broth microdilution method; assay type: functional; outline: as §1
# NCI-H460 [6] = experiment: Induction of apoptosis in multidrug resistant human NCI-H460 cells assessed as early apoptotic cells at 25 uM after 72 hrs by annexin-V/propidium iodide staining-based flow cytometric analysis (reference value: 1.1%); assay type: functional
# NCI-H460 [7] = experiment: Induction of apoptosis in multidrug resistant human NCI-H460 cells assessed as live cells at 25 uM after 72 hrs by annexin-V/propidium iodide staining-based flow cytometric analysis (reference value: 96.4%); assay type: functional
# NCI-H460 [8] = experiment: Induction of apoptosis in human NCI-H460 cells assessed as dead cells at 25 uM after 72 hrs by annexin-V/propidium iodide staining-based flow cytometric analysis (reference value: 1.2%); assay type: functional
# NCI-H460 [9] = experiment: Induction of apoptosis in multidrug resistant human NCI-H460 cells assessed as late apoptotic/necrotic cells at 25 uM after 72 hrs by annexin-V/propidium iodide staining-based flow cytometric analysis (reference value: 1%); assay type: functional
# [10] = Selectivity ratio of IC30/IC50 for human HaCaT cells to IC30/IC50 for human NCI-H460 cells; assay type: ADME, cell-based; conditions: HaCaT cells versus NCI-H460 cells
# Outline: (§3)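 Fold threshold of 1.5 used to call selectivity to cancer cells, resistance, or selectivity to MDR cells.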
# NCI-H460 [11] = experiment: Induction of apoptosis in human NCI-H460 cells assessed as early apoptotic cells at 25 uM after 72 hrs by annexin-V/propidium iodide staining-based flow cytometric analysis (reference value: 0.3%); assay type: functional
# [12] = Induction of apoptosis in human HaCaT cells assessed as live cells at 25 uM after 72 hrs by annexin-V/propidium iodide staining-based flow cytometric analysis (reference value: 96.8%); assay type: cell-based; conditions: read-out: Activity
# HaCaT [13] = experiment: Induction of apoptosis in human HaCaT cells assessed as late apoptotic/necrotic cells at 25 uM after 72 hrs by annexin-V/propidium iodide staining-based flow cytometric analysis (reference value: 0.2%); assay type: cell-based
# HaCaT [14] = experiment: Induction of apoptosis in human HaCaT cells assessed as dead cells at 25 uM after 72 hrs by annexin-V/propidium iodide staining-based flow cytometric analysis (reference value: 2.8%); assay type: cell-based
# NCI-H460 [15] = experiment: Induction of apoptosis in human NCI-H460 cells assessed as live cells at 25 uM after 72 hrs by annexin-V/propidium iodide staining-based flow cytometric analysis (reference value: 98.3%); assay type: functional
# NCI-H460 [16] = experiment: Induction of superoxide anion generation in multidrug resistant human NCI-H460 cells at 25 uM after 72 hrs by DHE staining-based flow cytometric analysis relative to control; assay type: functional, cell-based
# Outline: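 Seeded as for cell death (50,000 or 100,000 cells/well), treated 72 h at 25 µM, with CDDP 5 µM as control. Adherent cells trypsinized and loaded with 1 µM DHE for 30 min at 37 °C in the dark, then washed twice in PBS. Flow cytometry at ex 488/em 585 nm (FL2-H). Mean fluorescence intensity corrected for autofluorescence and compared with untreated control.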
# HaCaT [17] = experiment: Induction of apoptosis in human HaCaT cells assessed as early apoptotic cells at 25 uM after 72 hrs by annexin-V/propidium iodide staining-based flow cytometric analysis (reference value: 0.2%); assay type: cell-based
# NCI-H460 [18] = experiment: Induction of apoptosis in human NCI-H460 cells assessed as late apoptotic/necrotic cells at 25 uM after 72 hrs by annexin-V/propidium iodide staining-based flow cytometric analysis (reference value: 0.2%); assay type: functional
# NCI-H460 [19] = experiment: Induction of apoptosis in multidrug resistant human NCI-H460 cells assessed as dead cells at 25 uM after 72 hrs by annexin-V/propidium iodide staining-based flow cytometric analysis (reference value: 1.5%); assay type: functional
# [20] = Selectivity ratio of IC30/IC50 for human HaCaT cells to IC30/IC50 for multidrug resistant human NCI-H460 cells; assay type: ADME, cell-based; conditions: HaCaT cells versus multidrug resistant NCI-H460 cells; outline: as §3
# NCI-H460 [21] = experiment: Selectivity ratio of IC30/IC50 for human NCI-H460 cells to IC30/IC50 for multidrug resistant human NCI-H460 cells; assay type: functional; outline: as §3
Structure (SMILES),MIC (Candida albicans) [µM],IC30 (NCI-H460 [1]) [µM],pIC50 (NCI-H460 [1]),MIC (Escherichia coli) [µM],IC30 (NCI-H460 [2]) [µM],pIC50 (NCI-H460 [2]),MIC (Pseudomonas aeruginosa) [µM],MIC (Kocuria rhizophila) [µM],MIC (Aspergillus brasiliensis) [µM],MIC (Micrococcus luteus [3]) [µM],pIC50 (HaCaT [4]),IC30 (HaCaT [4]) [µM],MIC (Proteus hauseri) [µM],MIC (Clostridium sporogenes) [µM],MIC (Salmonella enteritidis) [µM],MIC (Micrococcus luteus [5]) [µM],MIC (Staphylococcus aureus) [µM],MIC (Saccharomyces cerevisiae) [µM],MIC (Bacillus spizizenii) [µM],selectivity ratio [10],other results
CCNC1=CC(=O)C(C(C)(C)C)=CC1=O,1510,45,4.19,188,45,4.19,3020,758,381,1510,4.12,50,1510,1510,758,48,96,3020,1510,,
CCCCCCCCNC1=CC(=O)C(C(C)(C)C)=CC1=O,4300,21,4.19,4300,18,4.15,2150,4300,2150,4300,< 4.00,> 100,2150,2150,2150,2150,4300,4300,4300,≤ 1.5,"Activity (NCI-H460 [6]): 0.2%; Activity (NCI-H460 [7]): 83.9%; Activity (NCI-H460 [8]): 17.3%; Activity (NCI-H460 [9]): 1.9%; Activity (NCI-H460 [11]): 0.1%; viability at 72 h, 25 µM [12]: 93.8%; Activity (HaCaT [13]): 0.5%; Activity (HaCaT [14]): 5.7%; Activity (NCI-H460 [15]): 80.9%; Activity (NCI-H460 [16]): inactive; Activity (HaCaT [17]): 0%; Activity (NCI-H460 [18]): 1.7%; Activity (NCI-H460 [19]): 14%; selectivity ratio [20]: ≤ 1.5"
CCCCNC1=CC(=O)C(C[C@]2(C)[C@@H](C)CC[C@]3(C)C(C)=CCC[C@@H]23)=CC1=O,,24,< 4.00,,91,< 4.00,,,,,< 4.00,86,,,,,,,,≤ 1.5,selectivity ratio (NCI-H460 [21]): <=1.5; selectivity ratio [20]: ≤ 1.5

# From ChEMBL document CHEMBL3822380, “Simple avarone mimetics as selective agents against multidrug resistant cancer cells” (Eur J Med Chem, 2016)
